# According to ChEMBL document CHEMBL1151961, “14,15-Epoxyeicosa-5,8,11-trienoic acid (14,15-EET) surrogates containing epoxide bioisosteres: influence upon vascular relaxation and soluble epoxide hydrolase inhibition” (J Med Chem, 2009):
# Tests used:
# [1] = molecular target: T1, Bifunctional epoxide hydrolase 2 (Homo sapiens, UniProt P34913); assay: Inhibition of human recombinant soluble epoxide hydrolase expressed in baculovirus system assessed as appearance of 6-methoxynaphthaldehyde product by fluorescent-based assay
# T1 sequence (P34913 whole entry): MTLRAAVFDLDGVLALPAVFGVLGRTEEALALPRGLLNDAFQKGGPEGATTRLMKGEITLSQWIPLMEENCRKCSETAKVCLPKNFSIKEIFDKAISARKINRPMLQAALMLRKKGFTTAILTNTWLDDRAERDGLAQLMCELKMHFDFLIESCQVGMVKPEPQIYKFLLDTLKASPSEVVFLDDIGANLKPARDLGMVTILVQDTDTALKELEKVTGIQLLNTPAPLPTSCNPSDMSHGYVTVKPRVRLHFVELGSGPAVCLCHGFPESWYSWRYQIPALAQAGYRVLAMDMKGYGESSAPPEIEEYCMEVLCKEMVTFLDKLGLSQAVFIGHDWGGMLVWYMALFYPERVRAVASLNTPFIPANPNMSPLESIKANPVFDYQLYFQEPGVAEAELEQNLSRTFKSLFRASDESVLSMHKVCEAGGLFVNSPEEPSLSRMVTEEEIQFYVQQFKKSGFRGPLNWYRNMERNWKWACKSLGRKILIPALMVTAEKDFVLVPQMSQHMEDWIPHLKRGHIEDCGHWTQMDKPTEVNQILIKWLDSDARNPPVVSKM
# [2] = Vasorelaxant activity against U46619-induced contraction in bovine coronary artery ring at 10 uM treated after U46619 challenge; format: functional, Bos taurus; parameters: scale not given: the % may be the effect or the level left
# [3] = Vasorelaxant activity against U46619-induced contraction in bovine coronary artery ring treated after U46619 challenge; format: functional, tissue-based; conditions: Bos taurus
# Outline: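 Bioassay run 3-5 times (n = 3-5); reported values are means, ±10% SD.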
# [4] = Vasorelaxant activity against U46619-induced contraction in bovine coronary artery ring at 10 uM treated after U46619 challenge; parameters: scale not given: the % may be the effect or the level left
SMILES,IC50 [1],EC50 ([3]; read-out: EC50),EC50 ([3]; read-out: ED50 (the source's name)),Activity [2],Activity [4]
CCCCCN(C)C(=O)N(C)CCCC/C=C\CCCCCCC(=O)O,8.48 µM,3.2 µM,,83%,
CCCCCNC(=S)NCCCC/C=C\CCCCCCC(=O)O,0.77 µM,1.5 µM,,99%,
CCCCCNC(=O)NCCCCC#CCCCCCCC(=O)O,0.043 µM,3.1 µM,,62%,
CCCCCNC(=O)NCCCCCCC/C=C\CCCC(=O)O,0.793 µM,5.6 µM,,66%,
CCCCN(C)C(=O)C(=O)N(C)CCCC/C=C\CCCCCCC(=O)O,17.6 µM,4.4 µM,,70%,
CCCCCNC(=O)OCCCC/C=C\CCCCCCC(=O)O,3.48 µM,9.3 µM,,53%,
CCCCCC1CN=C(CCCC/C=C\CCCCCCC(=O)OC)O1 (stereo unspecified),0.688 µM,> 10 µM,,33%,
CCCCCCC(=O)N(C)CCCC/C=C\CCCCCCC(=O)O,11.2 µM,4.3 µM,,64.5%,
CCCCCCC(=O)N(CCCC/C=C\CCCCCCC(=O)O)C(C)C,19 µM,1.7 µM,,100%,
CCCCCCNC(=O)NCCC/C=C\CCCCCCC(=O)O,0.016 µM,3.5 µM,,86%,
CCNC(=O)NCCCC/C=C\CCCCCCCCCC(=O)O,2.6 µM,> 10 µM,,50%,
CCCCCNC(=O)NOCCC/C=C\CCCCCCC(=O)O,1.37 µM,3.7 µM,,87%,
CCCCCCNC(=O)CCCC/C=C\CCCCCCC(=O)O,0.066 µM,4.9 µM,,74%,
CCCCC[C@@H]1O[C@@H]1C/C=C\C/C=C\C/C=C\CCCC(=O)O (relative stereo),,,2.2 µM,,85%

# Further compounds by falling IC50 [1], results first:
IC50 [1],EC50 ([3]; read-out: EC50),EC50 ([3]; read-out: ED50 (the source's name)),SMILES,Activity [2],Activity [4]
58.7 µM,1.7 µM,,CCCCNC(=O)C(=O)NCCCC/C=C\CCCCCCC(=O)O,89%,
17.8 µM,6.2 µM,,CCCCCc1cn(CCCC/C=C\CCCCCCC(=O)[O-])nn1.[Na+],65%,
13.9 µM,> 10 µM,,CCCCCCN(C)C(=O)CCCC/C=C\CCCCCCC(=O)O,12%,
11.1 µM,2.3 µM,,CCCCCN(C)C(=O)N(C)CCCCCCCC#CCCCC(=O)O,77.5%,
8.11 µM,> 10 µM,,CCCCCNC(=O)NCCCCC#CCCC(=O)O,46%,
7.15 µM,> 10 µM,,CCCCCc1ccc(CCCC/C=C\CCCCCCC(=O)O)o1,11%,
2.83 µM,8.3 µM,,CCCCCOC(=O)NCCCC/C=C\CCCCCCC(=O)O,64%,
1.45 µM,3.2 µM,,CCCCCN(C)C(=O)NCCCC/C=C\CCCCCCC(=O)O,88%,
1.36 µM,> 10 µM,,CCCCCNC(=O)NCCCC/C=C\CCC(=O)O,16%,
0.272 µM,5.7 µM,,CCCCCCC(=O)NCCCCCCCC#CCCCC(=O)O,69%,
0.152 µM,4.6 µM,,CCCCNC(=O)NCCCCC/C=C\CCCCCCC(=O)OC,84%,
0.079 µM,6.1 µM,,CCCCCCC(=O)NCCCC/C=C\CCCCCCC(=O)O,64.5%,
0.0715 µM,7.6 µM,,CCCCCNC(=O)N(C)CCCC/C=C\CCCCCCC(=O)O,59%,
0.0485 µM,> 10 µM,,CCCCCNC(=O)NCCCC/C=C/CCCCCCC(=O)O,29%,
0.046 µM,7.5 µM,,CCCCCNC(=O)NCCCC/C=C\CCCCCCC(=O)O,63%,
